Published values collected from several papers.
Each line is one published result; the experiments were not run side by side.
Target: Interleukin-1 receptor-associated kinase 1 (IRAK1, Homo sapiens, UniProt P51617)

| SMILES | test | setting | measurement | value |
| --- | --- | --- | --- | --- |
| Cc1cc(O)c(-c2ccc([C@@H](C)CN(C)C)cc2)c2c1[nH]c(=O)c1sccc12 | enzyme activity, inhibitor | 0.1 µM | inhibition | -2.56% |
| C1=C/COCc2cc(ccc2OCCN2CCCC2)Nc2nccc(n2)-c2cccc(c2)COC/1 | binding | 0.1 µM | remaining binding | 0% |
| C#Cc1cc(-c2cc(Nc3nc(N[C@@H](C)c4ccc(F)cn4)ncc3Cl)n[nH]2)ccc1C=O | enzyme activity, inhibitor | 0.2 µM | inhibition | 10.8% |
| CO[C@@H]1[C@H](N(C)C(=O)c2ccccc2)C[C@H]2O[C@]1(C)n1c3ccccc3c3c4c(c5c6ccccc6n2c5c31)C(=O)NC4 | enzyme activity, inhibitor | 1 µM | inhibition | 19% |
| C[C@H]1CC[C@H](n2c3cnccc3c3cnc(Nc4ccc5c(n4)CCN(C(=O)CO)C5)nc32)CC1 | cell-free assay | 1 µM | remaining signal | 23% |
| COc1ccc2oc(-c3ccc4nc(N)oc4c3)c/c(=N\c3ccccc3NC(=O)CCN)c2c1 | binding | 1 µM | remaining binding | 102% |
| Cc1ccc(NC(=O)c2ccnc(C(F)(F)F)c2)cc1-c1cc(OCCO)nc(N2CCOCC2)c1 | binding | 1 µM | remaining binding | 100% |
| C=CC(=O)N1CCC([C@@H]2CCNc3c(C(N)=O)c(-c4ccc(Oc5ccccc5)cc4)nn32)CC1 | enzyme activity, inhibitor | 1 µM | inhibition | 0% |
| CCCCC(=O)Nc1ccc(-c2ccc3ncn(CCC)c(=O)c3c2)cn1 | binding, competition with immobilised ligand | 0.5 µM | remaining binding | 75% |
